Laboratory results: PMC7345411 (ACS Omega, 2020)
Values joined by “and” are separate entries in the source; they are usually repeats but may differ in a detail not shown here. Equal values may be shown once.

Experiments:
[1] = Solubility in water by UV-visible spectrophotometry; assay type: physicochemical
HCT116 = experiment: MTT cell proliferation inhibition assay; assay type: cell-based; conditions: Homo sapiens, HCT-116, 72 h
HeLa = experiment: MTT cell proliferation inhibition assay; assay type: cell-based; conditions: Homo sapiens, 72 h
Hep G2 = experiment: MTT cell proliferation inhibition assay; assay type: cell-based; conditions: Homo sapiens, HepG2, 72 h
JEG3 = experiment: MTT cell proliferation inhibition assay; assay type: cell-based; conditions: Homo sapiens, JEG-3, 72 h
SMMC7721 = experiment: MTT cell proliferation inhibition assay; assay type: cell-based; conditions: Homo sapiens, SMMC-7721, 72 h
HCT116 tumor = experiment: HCT116 xenograft tumor model in BALB/c nude mice; assay type: in vivo; conditions: dose 0.036 mmol/kg/d, daily injection for 21 days
In short: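 Nude mice given 5 × 10^5 viable HCT116 cells subcutaneously in the right flank. Daily injections into the left hypogastrium for 21 days. Test compound at 0.006, 0.012 or 0.018 mmol/kg/d. Comparators: 5-FU 0.036 mmol/kg/d and an uncrystallised 3:1 mix (5-FU 0.036 + NCM 0.012 mmol/kg/d), plus blank control. Mice euthanised; tumours weighed and examined by H&E (×100). TGI = (mean control weight − mean treated weight)/mean control weight.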

[2] = Pharmacokinetics after oral administration in rats; assay type: in vivo, Sprague-Dawley rats; conditions: 0.06 mmol/kg
Acute toxicity study = assay type: in vivo; conditions: for Nd (number of dead animals) / R (%) = Nd/Ni: Ni 10; for LD50: in vivo, acute toxicity
[3] = Sprague-Dawley, rat, plasma, po
[4] = dose 122.2/0.86 (mg/kg)/(mmol/kg)
[5] = dose 133.4/1.03 (mg/kg)/(mmol/kg)
[6] = dose 158.5/1.22 (mg/kg)/(mmol/kg)

O=c1[nH]cc(F)c(=O)[nH]1 [5-FU, 5-Fluorouracil]
solubility at 24 h [1]: 10500 µg/mL and 80000 µM | IC50 (HCT116): 0.0325 µM | IC50 (HeLa): 7.96 µM | IC50 (Hep G2): 3.86 µM | IC50 (JEG3): 2.18 µM | IC50 (SMMC7721): 18.9 µM | TGI (tumor growth inhibition) (HCT116 tumor): 21.8% | W̅ average tumor growth weight (HCT116 tumor): 0.65 ± 0.10 g | AUC(0-inf) [2, 3]: 5.07 ± 0.104 µM·h | AUC(0-t) [2, 3]: 4.93 ± 0.076 µM·h | CL/F [2, 3]: 197 mL/min/kg | Cmax [2, 3]: 7.99 ± 0.375 µM | Tmax [2, 3]: 20 min | half-life [2, 3]: 18.1 ± 3.72 min | V1/F ([2]; oral, SD rats, n = 8): 2.783 ± 0.915 L/kg | t1/2α ([2]; oral, SD rats, n = 8): 3.84 ± 0.78 min | probit (P + 5) (Acute toxicity study; [4]): 3.720 | Nd (number of dead animals) (Acute toxicity study; [4]): 1 | R (%) = Nd/Ni (Acute toxicity study; [4]): 10% | probit (P + 5) (Acute toxicity study; [5]): 5.520 | Nd (number of dead animals) (Acute toxicity study; [5]): 7 | R (%) = Nd/Ni (Acute toxicity study; [5]): 70% | probit (P + 5) (Acute toxicity study; [6]): 6.28 | Nd (number of dead animals) (Acute toxicity study; [6]): 9 | R (%) = Nd/Ni (Acute toxicity study; [6]): 90% | LD50 (Acute toxicity study; LD50 95% confidence interval): 380 to 2630 µmol/kg | LD50 (Acute toxicity study; LD50 (median lethal dose)): 1000 µmol/kg
